Assay results published in article PMC2232887 (The Journal of General Physiology, 2000).
Several values for one entry are separate records, joined by “and”; a condition that tells them apart may be missing. Equal values may be shown once. Read-outs that look alike come from different tables or passages of the source.

Tests used:
[1] = tested on: heteromeric RETα+β channels; type: biochemical, bovine; details: 10 μM L-cis diltiazem, saturating (2 mM) cGMP
[2] = target: hybrid OLFα+RETβ channels (UniProt Q00195+Q28181); type: biochemical; details: for block of channels by L-cis diltiazem: 10 μM L-cis diltiazem
Chain of hybrid OLFα+RETβ channels (Q28181 whole entry, one chain of several): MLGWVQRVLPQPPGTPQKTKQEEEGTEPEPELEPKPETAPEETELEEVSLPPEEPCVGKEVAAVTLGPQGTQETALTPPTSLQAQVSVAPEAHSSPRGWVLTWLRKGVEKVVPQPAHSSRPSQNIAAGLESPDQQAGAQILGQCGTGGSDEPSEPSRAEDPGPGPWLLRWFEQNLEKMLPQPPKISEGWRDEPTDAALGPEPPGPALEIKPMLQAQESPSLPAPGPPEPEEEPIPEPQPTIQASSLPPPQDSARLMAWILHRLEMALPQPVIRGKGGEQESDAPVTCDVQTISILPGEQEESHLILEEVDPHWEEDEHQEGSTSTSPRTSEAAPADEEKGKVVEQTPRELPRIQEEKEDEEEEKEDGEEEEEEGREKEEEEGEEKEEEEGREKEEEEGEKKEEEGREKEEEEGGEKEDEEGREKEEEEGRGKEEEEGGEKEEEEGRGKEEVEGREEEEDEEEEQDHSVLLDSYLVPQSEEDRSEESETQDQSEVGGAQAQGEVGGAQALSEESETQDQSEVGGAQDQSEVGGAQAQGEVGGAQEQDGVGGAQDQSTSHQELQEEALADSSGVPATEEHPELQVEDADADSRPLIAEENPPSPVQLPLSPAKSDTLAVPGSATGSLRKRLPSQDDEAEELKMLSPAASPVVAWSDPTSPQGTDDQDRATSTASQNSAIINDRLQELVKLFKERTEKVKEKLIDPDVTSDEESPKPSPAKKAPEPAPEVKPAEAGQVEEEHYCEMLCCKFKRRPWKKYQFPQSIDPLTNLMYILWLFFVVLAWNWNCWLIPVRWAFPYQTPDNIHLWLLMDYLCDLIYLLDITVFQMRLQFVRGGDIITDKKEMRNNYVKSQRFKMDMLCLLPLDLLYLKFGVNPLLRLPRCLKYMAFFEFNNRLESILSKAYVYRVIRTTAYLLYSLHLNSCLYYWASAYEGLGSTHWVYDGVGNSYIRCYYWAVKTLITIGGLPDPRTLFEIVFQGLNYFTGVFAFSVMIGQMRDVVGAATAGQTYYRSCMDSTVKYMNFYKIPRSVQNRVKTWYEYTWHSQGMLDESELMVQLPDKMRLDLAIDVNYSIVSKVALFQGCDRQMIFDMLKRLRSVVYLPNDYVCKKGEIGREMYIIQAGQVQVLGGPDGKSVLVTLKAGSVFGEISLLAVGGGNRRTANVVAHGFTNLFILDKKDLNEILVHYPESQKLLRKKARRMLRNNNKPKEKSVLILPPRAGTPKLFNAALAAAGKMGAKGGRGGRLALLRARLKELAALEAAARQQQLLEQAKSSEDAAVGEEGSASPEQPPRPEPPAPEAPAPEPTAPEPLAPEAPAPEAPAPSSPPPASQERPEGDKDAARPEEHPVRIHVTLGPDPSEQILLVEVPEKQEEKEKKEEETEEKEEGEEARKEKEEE
Procedure, shortened: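 Xenopus oocytes were co-injected with olfactory α and rod β subunit mRNAs. Inside-out patches were recorded at 21–24°C in standard patch solution (115 mM NaCl, 5 EGTA, 1 EDTA, 5 HEPES, pH 7.5), held at −75 mV. Rod β incorporation was checked by applying 10 μM l-cis diltiazem. Currents were normalised to Imax at 2 mM cGMP.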

[3] = tested on: native rod CNG channels; assay: Inside-out patch recording of native rod CNG channels from rod outer segments; type: biochemical, tiger salamanders (Ambystoma tigrinum); details: for effect on the kinetics, cGMP sensitivity, or maximal current: in the absence of genistein
Procedure, shortened: (§1)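 Dark-adapted (1 h) tiger salamanders were anaesthetised in ice-cold […] (1 g/liter, 20 min). Retinas were triturated under dim red light, and inside-out patches were excised from rod or cone outer segments. Pipettes were 3–5 MΩ (115 mM NaCl, 5 EGTA, 1 EDTA, 5 HEPES, pH 7.5). Held at −75 mV; currents normalised to 2 mM cGMP Imax. Closed channels were pre-exposed 1 min to test compound, then given 2 mM cGMP. Ki from modified Hill fit.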

[4] = target: T1, homomeric OLFα channels (rat olfactory CNG channels) (Rattus norvegicus, UniProt Q00195); type: biochemical; details: concentrations up to 500 μM
T1 sequence (Q00195 1-664): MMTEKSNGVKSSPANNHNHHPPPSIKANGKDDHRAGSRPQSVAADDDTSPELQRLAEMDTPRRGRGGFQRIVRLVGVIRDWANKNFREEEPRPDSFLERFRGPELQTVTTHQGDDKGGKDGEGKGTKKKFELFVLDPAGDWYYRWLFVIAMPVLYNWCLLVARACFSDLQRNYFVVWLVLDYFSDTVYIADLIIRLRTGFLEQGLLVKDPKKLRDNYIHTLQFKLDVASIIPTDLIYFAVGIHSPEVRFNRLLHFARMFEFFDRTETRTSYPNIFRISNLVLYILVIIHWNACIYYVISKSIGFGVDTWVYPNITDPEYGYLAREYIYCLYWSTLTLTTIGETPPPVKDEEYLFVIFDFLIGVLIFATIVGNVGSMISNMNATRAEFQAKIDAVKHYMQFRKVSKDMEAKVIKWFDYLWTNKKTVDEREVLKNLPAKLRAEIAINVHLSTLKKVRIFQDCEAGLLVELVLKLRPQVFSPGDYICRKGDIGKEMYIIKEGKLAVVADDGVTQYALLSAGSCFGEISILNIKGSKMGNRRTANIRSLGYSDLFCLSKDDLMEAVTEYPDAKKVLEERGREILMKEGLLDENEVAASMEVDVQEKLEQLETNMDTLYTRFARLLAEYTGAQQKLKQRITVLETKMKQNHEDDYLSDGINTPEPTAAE

[5] = tested on: native olfactory CNG channels; type: biochemical, tiger salamanders
Procedure, shortened: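 Olfactory epithelium from land-phase tiger salamanders was digested with papain for 18–22 min at 21°C, washed 10 min in ice-cold solution and triturated to single neurons. Excised patches used 10–20 MΩ pipettes. Held at −75 mV; currents normalised to 2 mM cGMP Imax; mean ± SEM.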

[6] = target: heteromeric RETα+β channels (Bos taurus, UniProt Q00194); type: biochemical, bovine
Chain of heteromeric RETα+β channels (Bos taurus, UniProt Q00194) (Q28181 whole entry partner, one chain of several): as the sequence (Q28181 whole entry, one chain of several) above

[7] = tested on: native cone CNG channels; assay: Inside-out patch recording of native cone CNG channels from cone outer segments; type: biochemical, tiger salamanders (Ambystoma tigrinum)
Procedure, shortened: as §1

[8] = target: T2, homomeric RETα channels (α subunits of the bovine rod photoreceptor CNG channel) (Bos taurus, UniProt Q00194); type: biochemical
T2 sequence (Q00194 1-690): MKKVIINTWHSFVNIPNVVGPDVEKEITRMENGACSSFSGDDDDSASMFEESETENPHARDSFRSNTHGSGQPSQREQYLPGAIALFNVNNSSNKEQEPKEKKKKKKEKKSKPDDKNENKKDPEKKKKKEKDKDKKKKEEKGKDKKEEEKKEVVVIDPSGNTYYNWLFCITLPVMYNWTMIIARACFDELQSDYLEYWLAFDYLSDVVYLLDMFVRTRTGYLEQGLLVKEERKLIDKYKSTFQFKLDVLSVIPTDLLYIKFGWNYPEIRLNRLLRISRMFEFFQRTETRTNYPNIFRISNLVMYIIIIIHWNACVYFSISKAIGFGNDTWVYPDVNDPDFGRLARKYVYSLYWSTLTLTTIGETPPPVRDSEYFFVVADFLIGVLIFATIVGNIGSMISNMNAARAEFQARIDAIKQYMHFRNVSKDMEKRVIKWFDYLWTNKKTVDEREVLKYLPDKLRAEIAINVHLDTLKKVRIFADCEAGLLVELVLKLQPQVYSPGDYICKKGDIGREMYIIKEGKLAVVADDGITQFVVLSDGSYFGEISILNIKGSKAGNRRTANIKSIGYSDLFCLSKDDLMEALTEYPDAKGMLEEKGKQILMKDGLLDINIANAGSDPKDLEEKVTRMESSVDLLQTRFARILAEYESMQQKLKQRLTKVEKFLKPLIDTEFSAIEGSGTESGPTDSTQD
Procedure, shortened: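 Bovine rod CNG α-subunit cRNA was injected into Xenopus oocytes (50 nl at 1 ng/nl). After 2–7 d, vitelline membrane was removed. Inside-out patches were recorded at 21–24°C with 2–3 MΩ pipettes in standard patch solution (115 mM NaCl, 5 EGTA, 1 EDTA, 5 HEPES, pH 7.5), held at −75 mV. Perfusion switched in 50 ms. Test compound (DMSO stock) was applied before or after 2 mM cGMP. Ki and Hill coefficient from modified Hill fit.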

[9] = target: T3, heteromeric OLFα+β channels (Rattus norvegicus, UniProt Q00195+Q64359); type: biochemical; details: closed and fully activated channels
T3 sequence (Q00195 1-664): T1 sequence (Q00195 1-664)
T3 sequence (Q64359 1-575): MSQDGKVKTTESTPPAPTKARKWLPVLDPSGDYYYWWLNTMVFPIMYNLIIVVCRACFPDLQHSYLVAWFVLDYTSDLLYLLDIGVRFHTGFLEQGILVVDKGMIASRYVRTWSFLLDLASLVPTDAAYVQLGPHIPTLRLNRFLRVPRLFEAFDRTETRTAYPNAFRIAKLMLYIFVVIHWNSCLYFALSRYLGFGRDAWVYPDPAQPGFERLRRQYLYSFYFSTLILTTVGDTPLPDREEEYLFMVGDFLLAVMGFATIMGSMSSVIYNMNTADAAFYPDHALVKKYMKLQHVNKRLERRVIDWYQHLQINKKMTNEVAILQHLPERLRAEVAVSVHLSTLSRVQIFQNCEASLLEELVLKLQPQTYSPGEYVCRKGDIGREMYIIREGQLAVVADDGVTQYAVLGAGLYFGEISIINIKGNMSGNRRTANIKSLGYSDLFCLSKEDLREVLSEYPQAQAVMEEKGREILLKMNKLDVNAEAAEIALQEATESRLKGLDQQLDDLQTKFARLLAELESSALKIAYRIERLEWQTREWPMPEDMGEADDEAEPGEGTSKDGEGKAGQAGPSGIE

[10] = closed channels, saturating genistein (500 μM)
[11] = fully activated, saturating cGMP (2 mM)

COc1ccc([C@H]2Sc3ccccc3N(CCN(C)C)C(=O)[C@H]2OC(C)=O)cc1 (relative stereo) [L-cis diltiazem]
inhibition of channels by L-cis diltiazem ([1]; RETα to RETβ mRNA ratio 1:5): 50%
inhibition of channels by L-cis diltiazem ([1]; RETα to RETβ mRNA ratio 1:8): 78%
inhibition of channels by L-cis diltiazem ([1]; RETα to RETβ mRNA ratio 1:10): 80%
block of channels by L-cis diltiazem ([2]; OLFα to RETβ mRNA ratio 1:1.5): 36.8 ± 2.9%
block of channels by L-cis diltiazem ([2]; OLFα to RETβ mRNA ratio 1:3): 32.8 ± 1.4%

Nc1ncnc2c1ncn2[C@@H]1O[C@H](COP(=O)(O)OP(=O)(O)NP(=O)(O)O)[C@@H](O)[C@H]1O [AMP-PNP, adenylylimidodiphosphate]
effect on the kinetics, cGMP sensitivity, or maximal current [3]: no effect

O=CN/C=C/c1cc(O)ccc1O [erbstatin]
effect on the kinetics, cGMP sensitivity, or maximal current [3]: no effect

O=c1c(-c2ccc(O)cc2)coc2cc(O)cc(O)c12 [genistein]
τ of slowly activating CNG current component after genistein pretreatment ([3]; closed channels pre-exposed to 100 μM genistein for 1 min, then 2 mM cGMP): 8.5 s
maximal inhibition of closed channels by saturating genistein [3, 10]: 61 ± 8%
inhibition of fully activated channels by genistein [3, 11]: 31 ± 4%
time constant of genistein inhibition ([3]; open, fully activated channels): 1.2 s
genistein inhibition of closed channels ([4]; closed channels): fails to inhibit
genistein inhibition of fully activated channels ([4]; fully activated channels): fails to inhibit
maximal inhibition of closed channels by saturating genistein [5, 10]: 28 ± 4%
inhibition of fully activated channels by genistein [5, 11]: 11 ± 4%
Hill coefficient of genistein inhibition ([6]; closed channels): ~2 and ~1
Hill coefficient of genistein inhibition ([6]; open, fully activated channels): ~1
time constant of genistein inhibition ([6]; open, fully activated channels): ~1 s
maximal inhibition of closed channels by saturating genistein [7, 10]: 50 ± 3%
inhibition of fully activated channels by genistein [7, 11]: 37 ± 3%
Hill coefficient of genistein inhibition ([8]; closed channels): ~2
inhibition of fully activated channels by genistein [8, 11]: 67 ± 4%
Hill coefficient of genistein inhibition ([8]; open, fully activated channels): ~1
time constant of genistein inhibition ([8]; open, fully activated channels): 9 s
Ki ([8]; read-out: apparent K i for genistein, closed channels): 4 µM
effect of genistein on hybrid channels ([2]; closed and fully activated states): no effect
genistein inhibition compared with native olfactory channels [9]: inhibited to an even greater extent than were native olfactory channels
